What all share (assay type): cell-based
Assay [1] concerns rat hypothalamic neurons (native AT1R). The assay can be described thus: Whole cell patch recordings from neurons in rat hypothalamic slices. Conditions: for effect on Ang II-induced depolarization / effect on Ang-(1-12)-induced depolarization: antagonist/inhibitor 10 μM; for effect on Ang II-induced depolarization: pretreatment of slices by superfusion; for effect on Ang-(1-12)-induced depolarization: prior superfusion of slices. The procedure, abridged:
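Coronal hypothalamic slices (250 μm, vibratome) came from Sprague-Dawley rats, 17-20 days old, of either sex, anaesthetised with 4% isoflurane. Slices were superfused with solution gassed with 95% O2/5% CO2 at 20 ± 1°C. Current-clamp whole-cell recordings were made from neurons […] to the 3rd ventricle. Peptide was puffed by nitrogen from a micropipette at 20-30 min intervals. Slices were pretreated with losartan, PD123319 or captopril at 10 μM each.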

Assay [2] has as its target T1, AT1R (Homo sapiens, UniProt P30556).
T1 sequence (P30556 1-359): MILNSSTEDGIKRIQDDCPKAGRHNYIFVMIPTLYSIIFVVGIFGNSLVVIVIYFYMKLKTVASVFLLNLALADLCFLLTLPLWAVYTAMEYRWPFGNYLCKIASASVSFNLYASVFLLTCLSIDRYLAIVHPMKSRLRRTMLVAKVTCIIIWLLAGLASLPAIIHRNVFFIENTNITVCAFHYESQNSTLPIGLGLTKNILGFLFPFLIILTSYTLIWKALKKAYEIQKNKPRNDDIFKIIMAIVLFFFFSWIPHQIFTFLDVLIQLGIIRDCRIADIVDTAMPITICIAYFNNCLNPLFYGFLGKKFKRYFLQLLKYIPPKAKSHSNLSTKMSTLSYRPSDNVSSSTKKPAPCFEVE
Description: Ca2+-based FLIPR assay, CHO/16z25 cells transiently expressing AT1R.

Assay [3] addresses T1, AT1R. Conditions: 10 μM losartan; 1 μM Ang II or 10 μM Ang-(1-12), 5 min.

Take `CC[C@H](C)[C@H](NC(=O)[C@H](Cc1ccc(O)cc1)NC(=O)[C@@H](NC(=O)[C@H](CCCNC(=N)N)NC(=O)[C@@H](N)CC(=O)O)C(C)C)C(=O)N[C@@H](Cc1c[nH]cn1)C(=O)N1CCC[C@H]1C(=O)N[C@@H](Cc1ccccc1)C(=O)O` [Ang II, angiotensin II]: the “hypothalamic neurons depolarized of those examined” value in assay [1] (Ang II 1 mM in micropipette, pressure ejection) is reported as 10 of the 27. Besides, the “membrane depolarization, mean amplitude” value in assay [1] (Ang II 1 mM in micropipette, pressure ejection, mean ± SEM, n=10) is 6.9 ± 0.9 mV.
`CCCCc1nc(Cl)c(CO)n1Cc1ccc(-c2ccccc2-c2nn[nH]n2)cc1` [losartan]: the “effect on Ca2+ response stimulated by Ang-(1-12)” value in assay [2] (5 μM Ang-(1-12), losartan 0.1-10 μM, pre-incubated 30 min, dose-dependent) is on record as “effectively suppressed”. Besides, the “effect on Ang II-induced Ca2+ mobilization” value in assay [2] (COS-7 and CHO cells transfected with AT1R cDNA) is reported as “suppressed”. In assay [3], the “effect on Ang-(1-12)- and Ang II-induced ERK responses” value was “inhibited”. Besides, in assay [1], the “effect on Ang II-induced depolarization” value is on record as “suppressed” and the “effect on Ang-(1-12)-induced depolarization” value is on record as “antagonized”.
With `Cc1cc(Cn2cnc3c2C[C@@H](C(=O)O)N(C(=O)C(c2ccccc2)c2ccccc2)C3)ccc1N(C)C` [PD-123319], the “effect on Ang-(1-12)-induced depolarization” value in assay [1] is “not affected”.
Take `C[C@H](CS)C(=O)N1CCC[C@H]1C(=O)O` [captopril]: in assay [1], the “effect on Ang II-induced depolarization” value was “not affected” and the “effect on Ang-(1-12)-induced depolarization” value is listed as “failed to suppress”.

These data come from publication PMC3823637 (Neuropharmacology, 2013).
